{"data": "Assay results gathered from unrelated publications", "target": "Platelet-derived growth factor receptor beta (PDGFRB, Homo sapiens, UniProt P09619)", "note": "Lines come from different studies, so protocols differ."}
{"SMILES": "C#Cc1n[nH]c2c(-c3cn([C@@H](C)c4ccccc4)c(=O)[nH]c3=O)cc(F)cc12", "test": "enzyme activity, inhibitor", "conditions": "0.1 µM", "quantity": "inhibition", "value": "3.1%"}
{"SMILES": "Nc1ncc(-c2nc(N3CCOCC3)nc(N3CCOCC3)n2)c(C(F)F)n1", "test": "binding, competition with immobilised ligand", "conditions": "10 µM", "quantity": "remaining binding", "value": "69%"}
{"SMILES": "N#CC1(c2ccccn2)CCN(Cc2cc(C(=O)O)c(=O)n3ccccc23)CC1", "test": "cell-free assay, competition with immobilised ligand", "conditions": "1 µM", "quantity": "remaining binding", "value": "100%"}
{"SMILES": "Cn1cc(-c2cc(F)cc(N3CCn4c(cc5c4CCCC5)C3=O)c2CO)cc(Nc2ccc(N3CCN(C4COC4)CC3)cn2)c1=O", "test": "enzyme activity, inhibitor", "conditions": "0.1 µM", "quantity": "inhibition", "value": "2%"}
{"SMILES": "COCc1c(-c2cc3cc(C)cc(OC)c3s2)c2c(N)ncnn2c1CN1CCNC(=O)C1", "test": "cell-free assay, competition with immobilised ligand", "conditions": "1 µM", "quantity": "inhibition", "value": "86%"}
{"SMILES": "CC(C)(C)c1cc(C=C(C#N)C#N)cc(Br)c1O", "test": "enzyme activity, inhibitor", "conditions": "0.5 µM", "quantity": "remaining activity", "value": "104%"}
{"SMILES": "COc1ncccc1-c1cnn2ccc(N3CCN(C(=O)OC(C)C)CC3)nc12", "test": "binding, competition with immobilised ligand", "conditions": "1 µM", "quantity": "remaining binding", "value": "83%"}
{"SMILES": "C#Cc1n[nH]c2c(-c3cn([C@@H](C)c4ccccn4)c(=O)[nH]c3=O)cc(F)cc12", "test": "enzyme activity, inhibitor", "conditions": "0.1 µM", "quantity": "inhibition", "value": "4%"}
{"SMILES": "Cn1cncc1[C@](O)(COc1ccc(C#N)cc1-c1ccc(OC(F)(F)F)cc1)c1ccc(C#N)cc1", "test": "cell-free assay, competition with immobilised ligand", "conditions": "1 µM", "quantity": "remaining binding", "value": "100%"}
{"SMILES": "O=c1[nH]c2ccccc2n1C1CCN(Cc2ccc(-c3[nH]c4cc5ncnc5cc4nc3-c3ccccc3)cc2)CC1", "test": "enzyme activity", "conditions": "0.5 µM", "quantity": "remaining activity", "value": "102%"}
{"SMILES": "Cn1cc(-c2cccc(N3CCc4c(sc5c4CC(C)(C)C5)C3=O)c2CO)cc(Nc2ccncn2)c1=O", "test": "enzyme activity, inhibitor", "conditions": "1 µM", "quantity": "inhibition", "value": "3%"}
